From ChEMBL document CHEMBL2040711, “Synthesis, characterization and antimicrobial studies of some new quinoline incorporated benzimidazole derivatives” (2012)

Key:
Format in all cases: functional
Settings in all cases: read-out: DIZ
Escherichia coli [1] = assay: Antibacterial activity against Escherichia coli at 12.5 ug/ml after 24 to 48 hrs by well plate diffusion method
Method in brief: (§1)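 Agar well diffusion: 15-20 mL agar per dish, plates dried 1 h at 37 ± 2 °C in laminar flow, then seeded. Wells cut with an agar punch, each loaded with compound dissolved in DMSO (6.25 or 12.5 μg/mL). DMSO solvent control, ciprofloxacin standard. Plates in triplicate, incubated 37 ± 2 °C for 24–48 h. Inhibition zone diameter read in mm, with SD.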

Aspergillus flavus [2] = assay: Antifungal activity against Aspergillus flavus at 6.25 ug/ml after 72 hrs by well plate method
Aspergillus niger [3] = assay: Antifungal activity against Aspergillus niger at 6.25 ug/ml after 72 hrs by well plate method
Salmonella sp. [4] = assay: Antibacterial activity against Salmonella sp. at 6.25 ug/ml after 24 to 48 hrs by well plate diffusion method; method in brief: as §1
Staphylococcus aureus [5] = assay: Antibacterial activity against Staphylococcus aureus at 12.5 ug/ml after 24 to 48 hrs by well plate diffusion method; method in brief: as §1
Xanthomonas sp. [6] = assay: Antibacterial activity against Xanthomonas sp. at 6.25 ug/ml after 24 to 48 hrs by well plate diffusion method; method in brief: as §1
Aspergillus terreus [7] = assay: Antifungal activity against Aspergillus terreus at 12.5 ug/ml after 72 hrs by well plate method
Method in brief: (§2)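 Sabouraud agar: peptone 10 g, glucose 40 g, agar 20 g per litre water, pH 5.7. Spore suspension made from a loopful of fungus in 3 mL normal saline and lawned on 20 mL agar per dish. Excess decanted, plates dried 1 h at 37 °C. Wells punched and loaded with compound in DMSO (6.25 or 12.5 μg/mL). DMSO control. Triplicate plates held at 25 °C for 72 h. Inhibition zone diameter measured. A. terreus strain NCIM 1325.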

Aspergillus flavus [8] = assay: Antifungal activity against Aspergillus flavus at 12.5 ug/ml after 72 hrs by well plate method
Aspergillus niger [9] = assay: Antifungal activity against Aspergillus niger at 12.5 ug/ml after 72 hrs by well plate method
Salmonella sp. [10] = assay: Antibacterial activity against Salmonella sp. at 12.5 ug/ml after 24 to 48 hrs by well plate diffusion method; method in brief: as §1
Staphylococcus aureus [11] = assay: Antibacterial activity against Staphylococcus aureus at 6.25 ug/ml after 24 to 48 hrs by well plate diffusion method; method in brief: as §1
Penicillium sp. [12] = assay: Antifungal activity against Penicillium sp. at 6.25 ug/ml after 72 hrs by well plate method
Xanthomonas sp. [13] = assay: Antibacterial activity against Xanthomonas sp. at 12.5 ug/ml after 24 to 48 hrs by well plate diffusion method; method in brief: as §1
Penicillium sp. [14] = assay: Antifungal activity against Penicillium sp. at 12.5 ug/ml after 72 hrs by well plate method
Escherichia coli [15] = assay: Antibacterial activity against Escherichia coli at 6.25 ug/ml after 24 to 48 hrs by well plate diffusion method; method in brief: as §1
Aspergillus terreus [16] = assay: Antifungal activity against Aspergillus terreus at 6.25 ug/ml after 72 hrs by well plate method; method in brief: as §2

Structure (SMILES)	zone of inhibition at 12.5 µg/mL (Escherichia coli [1]) [mm]	zone of inhibition at 6.25 µg/mL (Aspergillus flavus [2]) [mm]	zone of inhibition at 6.25 µg/mL (Aspergillus niger [3]) [mm]	zone of inhibition at 6.25 µg/mL (Salmonella sp. [4]) [mm]	zone of inhibition at 12.5 µg/mL (Staphylococcus aureus [5]) [mm]	zone of inhibition at 6.25 µg/mL (Xanthomonas sp. [6]) [mm]	zone of inhibition at 12.5 µg/mL (Aspergillus terreus [7]) [mm]	zone of inhibition at 12.5 µg/mL (Aspergillus flavus [8]) [mm]	zone of inhibition at 12.5 µg/mL (Aspergillus niger [9]) [mm]	zone of inhibition at 12.5 µg/mL (Salmonella sp. [10]) [mm]	zone of inhibition at 6.25 µg/mL (Staphylococcus aureus [11]) [mm]	zone of inhibition at 6.25 µg/mL (Penicillium sp. [12]) [mm]	zone of inhibition at 12.5 µg/mL (Xanthomonas sp. [13]) [mm]	zone of inhibition at 12.5 µg/mL (Penicillium sp. [14]) [mm]	zone of inhibition at 6.25 µg/mL (Escherichia coli [15]) [mm]	zone of inhibition at 6.25 µg/mL (Aspergillus terreus [16]) [mm]
Fc1ccc(-c2cc(-c3nc4cc(Cl)c(Cl)cc4[nH]3)c3cc(Cl)ccc3n2)cc1	17	13	12	20	12	14	10	13	12	28	10	12	16	19	12	9
Fc1ccc(-c2cc(-c3nc4ccccc4[nH]3)c3ccccc3n2)cc1	16	11	11	9	13	11	14	12	12	15	12	15	12	17	11	12
Fc1ccc(-c2cc(-c3nc4ccc(Cl)cc4[nH]3)c3ccccc3n2)cc1	16	11	15	9	13	15	16	16	18	17	12	12	15	12	–	10
Fc1ccc(-c2cc(-c3nc4cc(Cl)c(Cl)cc4[nH]3)c3ccccc3n2)cc1	16	10	10	11	16	20	11	10	12	12	12	12	22	12	12	10
